ChEMBL document CHEMBL5653631, “A Potent and Selective ULK1 Inhibitor Suppresses Autophagy and Sensitizes Cancer Cells to Nutrient Stress” (iScience, 2018)

How the values were obtained:
[1] = target: T1, Tyrosine-protein kinase TXK (Homo sapiens) (UniProt P42681); assay: Inhibition of human recombinant TXK at 40 nM related to control ULK1
T1 sequence (whole entry): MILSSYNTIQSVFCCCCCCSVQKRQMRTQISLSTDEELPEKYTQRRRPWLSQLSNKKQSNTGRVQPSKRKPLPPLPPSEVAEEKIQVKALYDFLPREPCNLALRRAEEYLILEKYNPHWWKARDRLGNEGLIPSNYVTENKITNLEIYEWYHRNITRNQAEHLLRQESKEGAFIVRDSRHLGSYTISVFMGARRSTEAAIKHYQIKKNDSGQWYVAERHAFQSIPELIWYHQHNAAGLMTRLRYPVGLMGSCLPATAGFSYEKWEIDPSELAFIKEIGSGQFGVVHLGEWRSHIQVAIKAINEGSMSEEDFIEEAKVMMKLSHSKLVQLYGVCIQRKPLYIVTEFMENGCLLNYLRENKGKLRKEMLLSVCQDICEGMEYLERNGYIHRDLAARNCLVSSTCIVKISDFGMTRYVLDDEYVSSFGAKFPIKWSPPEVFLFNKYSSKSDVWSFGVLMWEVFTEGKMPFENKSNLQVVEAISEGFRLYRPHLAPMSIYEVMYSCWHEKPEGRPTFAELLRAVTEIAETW

[2] = target: Tyrosine-protein kinase Blk (Homo sapiens) (UniProt P51451); assay: Inhibition of human recombinant BLK at 40 nM related to control ULK1
In short: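 Radiometric activity assays in a panel of 327 human recombinant kinases, each run in duplicate at one inhibitor concentration. Activity remaining is expressed as percent of vehicle control, and percent inhibition is calculated as 100% minus percent activity remaining.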

[3] = target: Ephrin type-A receptor 2 (Homo sapiens) (UniProt P29317); assay: Inhibition of human recombinant EphA2 at 40 nM related to control ULK1
[4] = target: T2, Serine/threonine-protein kinase Nek2 (Homo sapiens) (UniProt P51955); assay: Inhibition of human recombinant NEK2 at 500 nM related to control ULK1
T2 sequence (whole entry): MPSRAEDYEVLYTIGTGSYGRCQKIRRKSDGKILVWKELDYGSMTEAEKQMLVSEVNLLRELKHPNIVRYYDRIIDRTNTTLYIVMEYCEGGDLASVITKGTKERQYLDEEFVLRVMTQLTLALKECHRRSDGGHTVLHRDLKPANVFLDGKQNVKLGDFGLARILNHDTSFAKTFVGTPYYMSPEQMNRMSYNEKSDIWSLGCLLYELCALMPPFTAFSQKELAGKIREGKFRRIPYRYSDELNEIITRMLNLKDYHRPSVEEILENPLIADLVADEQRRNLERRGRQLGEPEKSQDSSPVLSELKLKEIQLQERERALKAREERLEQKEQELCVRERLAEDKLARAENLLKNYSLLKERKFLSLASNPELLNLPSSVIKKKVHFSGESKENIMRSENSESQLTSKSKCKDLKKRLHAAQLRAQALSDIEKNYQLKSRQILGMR

[5] = target: T3, Beta-adrenergic receptor kinase 1 (Homo sapiens) (UniProt P25098); assay: Inhibition of human recombinant BARK1 at 500 nM in presence of ATP by radiometric assay relative to control
T3 sequence (whole entry): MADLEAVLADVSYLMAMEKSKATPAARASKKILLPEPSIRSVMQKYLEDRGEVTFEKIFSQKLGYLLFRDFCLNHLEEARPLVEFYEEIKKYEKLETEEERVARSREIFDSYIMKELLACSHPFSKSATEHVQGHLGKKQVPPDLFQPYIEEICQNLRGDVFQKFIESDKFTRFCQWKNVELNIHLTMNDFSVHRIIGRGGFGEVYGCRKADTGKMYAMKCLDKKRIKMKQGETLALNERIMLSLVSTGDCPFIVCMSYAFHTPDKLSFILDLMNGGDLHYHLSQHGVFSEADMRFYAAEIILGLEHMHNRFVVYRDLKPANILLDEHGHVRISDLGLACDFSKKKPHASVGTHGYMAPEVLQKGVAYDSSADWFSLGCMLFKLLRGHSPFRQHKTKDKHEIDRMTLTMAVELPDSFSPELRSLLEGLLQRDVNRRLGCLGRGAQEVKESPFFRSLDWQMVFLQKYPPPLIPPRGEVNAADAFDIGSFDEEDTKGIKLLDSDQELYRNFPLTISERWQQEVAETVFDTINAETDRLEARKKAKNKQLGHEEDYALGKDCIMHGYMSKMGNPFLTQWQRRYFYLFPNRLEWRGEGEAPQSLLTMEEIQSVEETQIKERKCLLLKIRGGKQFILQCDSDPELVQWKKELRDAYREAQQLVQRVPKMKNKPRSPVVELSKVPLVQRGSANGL
In short: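 Part of a radiometric in vitro activity panel of 327 recombinant human kinases. Each kinase was tested in duplicate at one inhibitor concentration. Activity remaining was expressed as a percentage of the vehicle control, and percent inhibition was taken as 100 minus that value.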

[6] = target: LIM domain kinase 1 (Homo sapiens) (UniProt P53667); assay: Inhibition of human recombinant LIMK1 at 500 nM in presence of ATP by radiometric assay relative to control
[7] = target: Death-associated protein kinase 3 (Homo sapiens) (UniProt O43293); assay: Inhibition of human recombinant DAPK3 at 500 nM related to control ULK1
[8] = target: Wee1-like protein kinase 2 (Homo sapiens) (UniProt P0C1S8); assay: Inhibition of human recombinant Wee1B at 500 nM related to control ULK1
[9] = target: Interleukin-1 receptor-associated kinase 1 (Homo sapiens) (UniProt P51617); assay: Inhibition of human recombinant IRAK1 at 500 nM related to control ULK1
[10] = target: Angiopoietin-1 receptor (Homo sapiens) (UniProt Q02763); assay: Inhibition of human recombinant Tie2 at 15 nM in presence of ATP by radiometric assay relative to control
[11] = target: Serine/threonine-protein kinase 32A (Homo sapiens) (UniProt Q8WU08); assay: Inhibition of human recombinant YANK1 at 15 nM related to control ULK1
[12] = target: T4, Serine/threonine-protein kinase 17B (Homo sapiens) (UniProt O94768); assay: Inhibition of human recombinant DRAK2 at 15 nM in presence of ATP by radiometric assay relative to control
T4 sequence (whole entry): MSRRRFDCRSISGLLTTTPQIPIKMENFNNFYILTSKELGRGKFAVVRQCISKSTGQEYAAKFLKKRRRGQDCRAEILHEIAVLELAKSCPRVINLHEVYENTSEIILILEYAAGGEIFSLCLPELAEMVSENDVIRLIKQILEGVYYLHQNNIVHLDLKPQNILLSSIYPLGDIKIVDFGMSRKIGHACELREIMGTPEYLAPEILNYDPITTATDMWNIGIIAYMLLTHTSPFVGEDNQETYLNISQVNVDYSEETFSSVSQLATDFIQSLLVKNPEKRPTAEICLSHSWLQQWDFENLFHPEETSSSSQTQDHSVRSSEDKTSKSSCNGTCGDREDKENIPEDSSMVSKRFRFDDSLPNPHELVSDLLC

Chain of Serine/threonine-protein kinase 32A (Homo sapiens) (Q8WU08 whole entry): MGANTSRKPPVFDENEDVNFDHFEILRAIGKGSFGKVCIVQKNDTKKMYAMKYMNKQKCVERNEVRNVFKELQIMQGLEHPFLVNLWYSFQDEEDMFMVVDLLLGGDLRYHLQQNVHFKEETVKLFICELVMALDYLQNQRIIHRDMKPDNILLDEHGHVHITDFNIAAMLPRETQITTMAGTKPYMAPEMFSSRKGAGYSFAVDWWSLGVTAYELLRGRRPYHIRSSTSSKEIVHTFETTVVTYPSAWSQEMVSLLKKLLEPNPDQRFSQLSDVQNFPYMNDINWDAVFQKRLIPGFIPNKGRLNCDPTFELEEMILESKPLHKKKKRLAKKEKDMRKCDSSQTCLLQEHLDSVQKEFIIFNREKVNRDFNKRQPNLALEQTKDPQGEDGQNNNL
Chain of Wee1-like protein kinase 2 (Homo sapiens) (P0C1S8 whole entry, looked up): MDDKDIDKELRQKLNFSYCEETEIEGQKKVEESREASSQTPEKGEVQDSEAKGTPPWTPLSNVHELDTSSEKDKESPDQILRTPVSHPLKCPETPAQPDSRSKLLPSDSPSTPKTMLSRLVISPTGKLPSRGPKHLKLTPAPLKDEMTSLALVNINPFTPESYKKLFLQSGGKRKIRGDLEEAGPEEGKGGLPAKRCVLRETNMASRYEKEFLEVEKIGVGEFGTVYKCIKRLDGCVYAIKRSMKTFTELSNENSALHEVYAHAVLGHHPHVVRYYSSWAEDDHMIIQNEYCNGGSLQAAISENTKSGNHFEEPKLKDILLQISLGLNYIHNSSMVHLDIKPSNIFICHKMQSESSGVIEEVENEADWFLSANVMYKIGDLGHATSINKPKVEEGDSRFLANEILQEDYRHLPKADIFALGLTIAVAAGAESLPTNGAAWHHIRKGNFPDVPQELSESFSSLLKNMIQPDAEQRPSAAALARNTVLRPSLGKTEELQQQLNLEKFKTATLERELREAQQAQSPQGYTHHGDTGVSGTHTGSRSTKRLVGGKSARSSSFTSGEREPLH
Chain of Ephrin type-A receptor 2 (Homo sapiens) (P29317 whole entry): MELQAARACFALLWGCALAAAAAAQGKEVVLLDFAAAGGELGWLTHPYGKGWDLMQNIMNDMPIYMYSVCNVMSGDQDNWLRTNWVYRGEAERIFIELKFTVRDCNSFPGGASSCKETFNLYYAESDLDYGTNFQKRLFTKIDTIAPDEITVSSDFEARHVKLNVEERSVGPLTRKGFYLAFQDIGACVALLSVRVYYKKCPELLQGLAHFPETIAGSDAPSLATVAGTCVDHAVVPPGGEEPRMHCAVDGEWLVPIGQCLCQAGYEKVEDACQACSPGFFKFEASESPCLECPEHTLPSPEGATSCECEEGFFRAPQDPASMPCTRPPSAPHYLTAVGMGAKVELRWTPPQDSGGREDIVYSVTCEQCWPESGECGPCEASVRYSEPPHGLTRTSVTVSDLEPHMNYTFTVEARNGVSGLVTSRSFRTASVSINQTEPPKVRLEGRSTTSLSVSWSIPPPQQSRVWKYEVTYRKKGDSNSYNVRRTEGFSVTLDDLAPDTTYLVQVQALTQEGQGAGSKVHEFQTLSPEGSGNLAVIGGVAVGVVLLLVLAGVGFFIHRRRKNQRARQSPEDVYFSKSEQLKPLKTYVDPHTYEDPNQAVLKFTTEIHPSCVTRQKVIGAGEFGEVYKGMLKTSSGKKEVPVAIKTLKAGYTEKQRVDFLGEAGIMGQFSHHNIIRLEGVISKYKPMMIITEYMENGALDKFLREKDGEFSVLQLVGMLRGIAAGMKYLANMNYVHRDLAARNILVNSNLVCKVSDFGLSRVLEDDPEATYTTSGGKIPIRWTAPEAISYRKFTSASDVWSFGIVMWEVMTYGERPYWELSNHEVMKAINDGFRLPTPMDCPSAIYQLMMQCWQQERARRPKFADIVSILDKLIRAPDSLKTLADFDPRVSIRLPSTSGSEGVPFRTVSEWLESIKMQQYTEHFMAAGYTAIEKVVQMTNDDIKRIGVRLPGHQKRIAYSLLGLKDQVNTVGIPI
Chain of Angiopoietin-1 receptor (Homo sapiens) (Q02763 whole entry): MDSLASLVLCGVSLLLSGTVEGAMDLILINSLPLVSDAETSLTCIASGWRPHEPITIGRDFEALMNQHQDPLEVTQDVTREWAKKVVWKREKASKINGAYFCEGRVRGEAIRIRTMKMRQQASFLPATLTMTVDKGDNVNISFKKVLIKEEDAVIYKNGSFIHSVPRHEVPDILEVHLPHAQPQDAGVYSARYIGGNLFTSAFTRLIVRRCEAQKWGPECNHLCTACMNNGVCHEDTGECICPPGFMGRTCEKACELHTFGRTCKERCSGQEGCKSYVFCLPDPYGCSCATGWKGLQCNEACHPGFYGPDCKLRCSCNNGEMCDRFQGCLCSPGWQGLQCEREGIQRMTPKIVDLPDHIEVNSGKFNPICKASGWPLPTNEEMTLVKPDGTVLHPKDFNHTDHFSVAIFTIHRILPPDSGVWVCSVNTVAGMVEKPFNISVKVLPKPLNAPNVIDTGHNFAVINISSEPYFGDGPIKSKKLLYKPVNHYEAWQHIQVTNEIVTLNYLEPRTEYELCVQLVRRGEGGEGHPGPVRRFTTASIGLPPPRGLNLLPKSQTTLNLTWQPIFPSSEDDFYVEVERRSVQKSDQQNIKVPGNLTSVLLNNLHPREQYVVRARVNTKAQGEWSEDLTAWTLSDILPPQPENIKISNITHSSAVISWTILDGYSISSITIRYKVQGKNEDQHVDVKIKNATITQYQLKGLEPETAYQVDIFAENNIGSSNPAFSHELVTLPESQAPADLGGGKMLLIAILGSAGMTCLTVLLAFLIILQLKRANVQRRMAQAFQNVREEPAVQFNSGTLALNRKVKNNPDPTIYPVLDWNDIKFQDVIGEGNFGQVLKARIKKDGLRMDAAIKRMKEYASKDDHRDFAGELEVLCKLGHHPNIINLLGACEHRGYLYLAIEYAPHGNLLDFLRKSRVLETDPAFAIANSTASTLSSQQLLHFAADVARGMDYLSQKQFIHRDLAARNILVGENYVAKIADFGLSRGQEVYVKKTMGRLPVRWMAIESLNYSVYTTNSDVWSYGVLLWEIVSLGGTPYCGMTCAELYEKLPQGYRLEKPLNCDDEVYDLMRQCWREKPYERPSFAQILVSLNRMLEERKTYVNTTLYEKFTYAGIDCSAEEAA
Chain of Interleukin-1 receptor-associated kinase 1 (Homo sapiens) (P51617 whole entry, looked up): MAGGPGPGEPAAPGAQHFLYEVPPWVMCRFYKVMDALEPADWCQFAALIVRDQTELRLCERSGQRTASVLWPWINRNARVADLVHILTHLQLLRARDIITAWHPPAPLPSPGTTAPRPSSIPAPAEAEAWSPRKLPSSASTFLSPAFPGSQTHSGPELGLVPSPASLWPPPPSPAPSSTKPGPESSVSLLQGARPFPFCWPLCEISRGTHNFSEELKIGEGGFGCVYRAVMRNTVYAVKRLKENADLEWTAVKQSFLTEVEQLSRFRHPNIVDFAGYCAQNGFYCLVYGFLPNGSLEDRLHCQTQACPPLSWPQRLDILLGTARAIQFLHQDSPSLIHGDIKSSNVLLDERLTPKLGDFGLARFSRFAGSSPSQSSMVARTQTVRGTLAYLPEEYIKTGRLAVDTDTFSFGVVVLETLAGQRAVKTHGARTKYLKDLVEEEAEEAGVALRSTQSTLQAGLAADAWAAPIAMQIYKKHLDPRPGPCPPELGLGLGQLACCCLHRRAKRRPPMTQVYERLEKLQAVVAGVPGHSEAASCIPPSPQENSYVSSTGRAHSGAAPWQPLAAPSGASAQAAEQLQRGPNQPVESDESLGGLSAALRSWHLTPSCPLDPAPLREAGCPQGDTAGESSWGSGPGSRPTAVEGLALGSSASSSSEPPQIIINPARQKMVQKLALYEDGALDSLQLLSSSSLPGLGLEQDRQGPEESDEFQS
Chain of LIM domain kinase 1 (Homo sapiens) (P53667 whole entry, looked up, the tested form may be a part): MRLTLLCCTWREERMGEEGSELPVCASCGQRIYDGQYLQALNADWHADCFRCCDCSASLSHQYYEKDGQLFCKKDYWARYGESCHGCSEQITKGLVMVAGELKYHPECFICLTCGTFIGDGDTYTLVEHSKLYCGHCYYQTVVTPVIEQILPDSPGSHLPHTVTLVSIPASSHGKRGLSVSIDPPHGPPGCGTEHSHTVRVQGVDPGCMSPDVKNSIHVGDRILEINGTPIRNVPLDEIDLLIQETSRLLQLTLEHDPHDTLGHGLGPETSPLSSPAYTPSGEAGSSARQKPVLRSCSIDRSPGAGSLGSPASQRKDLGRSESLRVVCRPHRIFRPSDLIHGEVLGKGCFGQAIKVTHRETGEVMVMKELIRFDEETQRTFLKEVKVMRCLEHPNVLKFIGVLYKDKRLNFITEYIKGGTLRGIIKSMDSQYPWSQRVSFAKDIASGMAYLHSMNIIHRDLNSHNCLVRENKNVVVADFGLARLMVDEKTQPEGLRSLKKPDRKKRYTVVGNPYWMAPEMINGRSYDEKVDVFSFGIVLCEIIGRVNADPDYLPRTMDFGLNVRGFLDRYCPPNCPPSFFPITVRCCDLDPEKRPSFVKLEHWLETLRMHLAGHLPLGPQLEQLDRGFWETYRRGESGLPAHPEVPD
Chain of Tyrosine-protein kinase Blk (Homo sapiens) (P51451 2-505 limits assumed): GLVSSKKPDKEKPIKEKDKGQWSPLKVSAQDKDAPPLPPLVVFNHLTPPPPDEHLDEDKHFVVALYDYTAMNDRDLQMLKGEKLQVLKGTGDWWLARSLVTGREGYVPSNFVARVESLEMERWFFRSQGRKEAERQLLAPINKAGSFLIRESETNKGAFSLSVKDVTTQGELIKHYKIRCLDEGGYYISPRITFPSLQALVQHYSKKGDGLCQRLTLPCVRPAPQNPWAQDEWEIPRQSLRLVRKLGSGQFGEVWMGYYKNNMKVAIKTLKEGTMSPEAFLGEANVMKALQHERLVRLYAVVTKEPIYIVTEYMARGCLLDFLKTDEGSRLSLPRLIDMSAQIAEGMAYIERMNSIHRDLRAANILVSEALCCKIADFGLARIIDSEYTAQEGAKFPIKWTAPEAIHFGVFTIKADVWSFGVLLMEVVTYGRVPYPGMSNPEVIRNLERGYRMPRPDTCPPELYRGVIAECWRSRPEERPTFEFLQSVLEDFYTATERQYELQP

**Q.** Which fold change (FC) [1] does the source give for O=C(N[C@@H](C1CC1)C(F)(F)F)c1cc(-c2cnn3cc(-c4ccc(F)cc4)cnc23)cs1 here?
**A.** 0.18

**Q.** What about the fold change (FC) [2] of the same molecule?
**A.** 0.23

**Q.** And the fold change (FC) [3]?
**A.** 0.03

**Q.** What does the source list for CNC(=O)c1ccccc1Oc1nc(Nc2cc(OC)c(OC)c(OC)c2)ncc1Br?
**A.** fold change (FC) [4]: 0; inhibition [5]: 8%; inhibition [6]: 2%; fold change (FC) [7]: 0.14; fold change (FC) [8]: 0.03; fold change (FC) [9]: 0.2

**Q.** With CC(C)[C@H](NC(=O)c1cc(-c2cnn3cc(-c4ccc(OCCN5CCCCC5)cc4)cnc23)cs1)C(F)(F)F as the molecule, how does the inhibition [10] read?
**A.** 0%

**Q.** What about the fold change (FC) [11] of the same molecule?
**A.** 0.02

**Q.** What about the inhibition [12] of the same molecule?
**A.** 69%
